The source of these data is ChEMBL document CHEMBL3861968, “Neuroactive and Anti-inflammatory Frankincense Cembranes: A Structure-Activity Study” (J Nat Prod, 2016).

Holding throughout (format): cell-based
The target in test [1] is T1, Transient receptor potential cation channel subfamily V member 3 (Mus musculus, UniProt Q8K424).
T1 sequence (Q8K424 whole entry): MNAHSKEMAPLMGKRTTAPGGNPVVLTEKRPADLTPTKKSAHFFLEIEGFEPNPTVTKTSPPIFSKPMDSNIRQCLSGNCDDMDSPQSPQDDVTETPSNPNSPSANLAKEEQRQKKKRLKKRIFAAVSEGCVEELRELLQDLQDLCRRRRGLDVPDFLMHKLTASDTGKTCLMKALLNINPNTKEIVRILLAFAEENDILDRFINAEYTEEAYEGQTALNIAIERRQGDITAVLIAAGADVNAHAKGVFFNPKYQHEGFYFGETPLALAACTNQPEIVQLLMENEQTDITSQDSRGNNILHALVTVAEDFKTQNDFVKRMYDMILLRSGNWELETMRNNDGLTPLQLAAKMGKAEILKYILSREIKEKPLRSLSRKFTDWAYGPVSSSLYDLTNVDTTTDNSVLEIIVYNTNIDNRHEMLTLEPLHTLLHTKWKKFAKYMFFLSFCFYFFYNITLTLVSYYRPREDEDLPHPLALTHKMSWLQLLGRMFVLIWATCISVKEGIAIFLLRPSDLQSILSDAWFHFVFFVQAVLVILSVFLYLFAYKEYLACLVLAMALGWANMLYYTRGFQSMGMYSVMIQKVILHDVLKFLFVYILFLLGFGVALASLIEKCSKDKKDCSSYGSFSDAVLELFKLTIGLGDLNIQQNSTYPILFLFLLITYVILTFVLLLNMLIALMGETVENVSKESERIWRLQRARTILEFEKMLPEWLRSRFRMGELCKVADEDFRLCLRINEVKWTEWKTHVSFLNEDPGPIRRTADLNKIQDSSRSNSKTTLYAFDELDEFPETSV
Nature of the test: Agonist activity at mouse YFP-tagged TRPV3 expressed in HEK293 cells assessed as increase in calcium influx by Fluo-2-AM dye based microscopic analysis.

The target of test [2] is T2, Heat sensitive channel TRPV3 (Rattus norvegicus) (UniProt Q4QYD9).
T2 sequence (whole entry): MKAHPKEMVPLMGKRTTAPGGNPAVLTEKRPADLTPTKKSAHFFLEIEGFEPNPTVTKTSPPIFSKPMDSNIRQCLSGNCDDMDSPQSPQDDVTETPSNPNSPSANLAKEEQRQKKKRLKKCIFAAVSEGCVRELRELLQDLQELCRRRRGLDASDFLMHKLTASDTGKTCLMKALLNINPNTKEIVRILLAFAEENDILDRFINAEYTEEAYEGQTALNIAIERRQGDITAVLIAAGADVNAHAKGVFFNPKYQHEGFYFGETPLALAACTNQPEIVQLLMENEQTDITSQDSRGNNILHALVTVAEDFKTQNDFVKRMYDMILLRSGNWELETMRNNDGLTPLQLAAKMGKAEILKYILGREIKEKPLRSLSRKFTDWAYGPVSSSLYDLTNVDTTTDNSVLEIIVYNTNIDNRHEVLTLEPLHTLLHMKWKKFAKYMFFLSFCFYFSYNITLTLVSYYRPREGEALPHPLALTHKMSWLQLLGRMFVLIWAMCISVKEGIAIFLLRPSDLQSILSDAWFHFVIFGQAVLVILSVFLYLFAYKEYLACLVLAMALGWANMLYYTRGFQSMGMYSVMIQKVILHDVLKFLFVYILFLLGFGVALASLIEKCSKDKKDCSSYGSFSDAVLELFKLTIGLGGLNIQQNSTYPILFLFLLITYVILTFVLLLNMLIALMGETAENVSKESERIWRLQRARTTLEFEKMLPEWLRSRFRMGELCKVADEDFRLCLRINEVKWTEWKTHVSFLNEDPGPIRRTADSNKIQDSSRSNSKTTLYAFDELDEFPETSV
The test can be described thus: Activation of rat TRPV3 overexpressed in HEK293 cells assessed as increase in 2-aminoethoxydiphenyl borate-induced intracellular calcium concentration by Fluo-4AM dye-based spectrofluorometry relative to ionomycin. A digest of the protocol: (§1)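 Stable rat TRPV3 HEK293 cells in MEM with 10% FBS, 37 °C, 5% CO2. Pre-sensitized with 2-APB (100 μM). Loaded 1 h at room temperature with Fluo-4 AM (4 μM), washed, held in Tyrode's buffer pH 7.4 in a stirred cuvette. Untransfected HEK293 baseline subtracted. EC50 taken from sigmoidal variable-slope fit. Efficacy expressed relative to 4 μM ionomycin. At least triplicate.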
On the technique in general: Calcium assays in cells follow changes in intracellular calcium, usually with a dye or a luminescent sensor.

Test [3] can be described thus: Inhibition of TNFalpha-induced NFkappaB activation in mouse NIH-3T3 cells expressing NFkappaB (unknown origin) preincubated for 15 mins followed by TNFalpha addition measured after 6 hrs by luciferase reporter gene assay. Particulars: NIH3T3. Background: A reporter such as luciferase makes a cellular process visible.
Test [4] addresses T3, Heat sensitive channel TRPV3 (Rattus norvegicus, UniProt Q4QYD9).
T3 sequence (Q4QYD9 whole entry): T2 sequence (whole entry)
The test can be described thus: Antagonist activity at rat TRPV3 overexpressed in HEK293 cells assessed as inhibition of thymol-induced increase in intracellular Ca2+ levels preincubated for 5 mins prior to thymol-stimulation by Fluo-4AM dye-based spectrofluorometry. The gist of the method:
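Compounds added 5 min before thymol (100 μM). Thymol-alone response taken as 100%. IC50 of inhibition of the [Ca2+]i rise taken from sigmoidal variable-slope fit. At least triplicate. ANOVA with Bonferroni.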

In test [5] the target is T3, Heat sensitive channel TRPV3. Nature of the test: Activation of rat TRPV3 overexpressed in HEK293 cells assessed as increase in 2-aminoethoxydiphenyl borate-induced intracellular calcium concentration by Fluo-4AM dye-based spectrofluorometry. A digest of the protocol: as §1

SMILES strings stand for the structures. Some results are limits rather than exact numbers.

One may read the EC50 as the concentration giving half of the maximal effect. For orientation: Emax means the maximal effect, on the per cent scale that the assay sets. Broadly, the IC50 is the concentration needed to halve the response being measured. Regarding `CC(=O)O[C@H]1CC/C(C)=C/CC/C(C)=C/C[C@]2(C(C)C)CC[C@@]1(C)O2`, the EC50 in test [1] was 16 µM; in test [5] it was 1.4 µM. The maximal response (Emax) in test [2] amounted to 43.4%. The half-maximal inhibitory concentration (IC50) in test [3] was over 50 µM; in test [4], 2.2 µM.
Consider `C/C1=C\C[C@]2(C(C)C)CC[C@@](C)(O2)[C@@H](O)CC/C(C)=C/CC1` [INCENSOLE], for which the Emax in test [2] turned out to be 65.1%. For the same compound, the IC50 in test [3] was over 50 µM; in test [4], 2.1 µM. The 50% effective concentration (EC50) in test [5] worked out at 2.1 µM.
Turning to `C/C1=C\CC/C(C)=C/C[C@](O)(C(C)C)CC/C(C)=C/CC1`, the Emax in test [2] amounted to 62.4%. In addition, the results for the half-maximal inhibitory concentration (IC50) in test [3] and in test [4] were over 50 µM and 0.15 µM, respectively. Also, in test [5], the EC50 amounted to 0.17 µM.
Turning to `Cc1ccc(C(C)C)c(O)c1` [THYMOL], the Emax in test [2] worked out at 49.4%. For the same compound, the half-maximal effective concentration (EC50) in test [5] worked out at 29 µM.
With `C/C1=C\C[C@]2(C(C)C)CC[C@@](C)(O2)[C@@H](OC(=O)/C=C/c2ccccc2)CC/C(C)=C/CC1`, the half-maximal inhibitory concentration (IC50) in test [3] is over 50 µM.
On to `CC(=O)O[C@H]1CC[C@@]2(C)O[C@H]2CC/C(C)=C/C[C@]2(C(C)C)CC[C@@]1(C)O2`, for which, in test [2], the maximal response (Emax) is 31.6%. Moreover, the figures for the IC50 in test [3] and in test [4] were over 50 µM and 21.1 µM, respectively. Further, in test [5], the concentration for a half-maximal effect (EC50) turned out to be 8.6 µM.
For `C/C1=C\C[C@]2(C(C)C)CC[C@@](C)(O2)[C@H](O)CC/C(C)=C/CC1` the same measures were 38%, over 50 µM, 12.3 µM and 7.3 µM.
The like results for `CC(=O)O[C@H]1CC/C(C)=C/CC[C@]2(C)O[C@@H]2C[C@]2(C(C)C)CC[C@@]1(C)O2` were, in that order, 57.7%, over 50 µM, 13.2 µM and 8.8 µM.
With `CC1=C2CC/C(C)=C/CC[C@]3(C)O[C@@H]3CC/C(C)=C/[C@@H]2OC1=O`, in test [2], the maximal effect (Emax) is 21.3%. Further, the IC50 in test [3] is over 50 µM; in test [4], over 100 µM. Moreover, the EC50 in test [5] came out at 30.1 µM.
Consider `NC(=O)c1sc(-c2ccsc2)cc1N`, for which the midpoint of inhibition in test [3], the IC50, lay at 7.9 µM.
`CCCCCCCCC(=O)O[C@H]1CC/C(C)=C/CC/C(C)=C/C[C@]2(C(C)C)CC[C@@]1(C)O2` returned a half-inhibitory concentration (IC50) in test [3] of 35.5 µM.
Same read-out and setting: the result for `CC1=C2CC/C(C)=C/CC[C@]3(C)O[C@@H]3CC/C(C)=C/[C@@H]2OC1` reads over 50 µM.
Consider `C/C1=C\C[C@]2(C(C)C)CC[C@@](C)(O2)[C@@H](OC(=O)Cc2ccccc2)CC/C(C)=C/CC1`, for which the Emax in test [2] is 25.6%. Moreover, the IC50 worked out at 22.4 µM in test [3] and 21.7 µM in test [4]. For the same compound, the EC50 in test [5] stood at 1.2 µM.
In the case of `C/C1=C\C[C@]2(C(C)C)CC[C@@](C)(O2)C(=O)CC/C(C)=C/CC1`, the IC50 in test [3] was over 50 µM.
Regarding `C/C1=C\CC[C@]2(C)O[C@@H]2C[C@]2(C(C)C)CC[C@@](C)(O2)[C@@H](O)CC1`, the Emax in test [2] is 27.2%. Besides, the half-maximal inhibitory concentration (IC50) is over 50 µM in test [3] and over 100 µM in test [4]. In addition, in test [5], the EC50 worked out at 25.4 µM.
Compound `C/C1=C\C[C@]2(C(C)C)CC[C@@](C)(O2)[C@@H](OC(=O)c2ccccc2)CC/C(C)=C/CC1` showed a half-maximal inhibitory concentration (IC50) in test [3] of over 50 µM.
